One block for each compound: values may come before it.
Columns and labels:
[1] = target: T1, Estrogen receptor (Mus musculus) (UniProt O08537+P19785); test: Anti-uterotrophic effect in mice as relative uterine weight(mg) at 150 ug; type: functional
Method in brief: (§1)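 Immature mice received the compound sc per animal on three consecutive days, alone or with 0.4 µg estrone per animal per day. Uteri were taken 24 h after the last injection, Bouin-fixed, dried at 100 °C for 24 h and weighed. Relative uterus weight = dry weight (mg)/body weight (g) × 100; mean of 6-10 animals ± SD; Mann-Whitney U test.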
Target sequence in this assay (O08537 whole entry, looked up): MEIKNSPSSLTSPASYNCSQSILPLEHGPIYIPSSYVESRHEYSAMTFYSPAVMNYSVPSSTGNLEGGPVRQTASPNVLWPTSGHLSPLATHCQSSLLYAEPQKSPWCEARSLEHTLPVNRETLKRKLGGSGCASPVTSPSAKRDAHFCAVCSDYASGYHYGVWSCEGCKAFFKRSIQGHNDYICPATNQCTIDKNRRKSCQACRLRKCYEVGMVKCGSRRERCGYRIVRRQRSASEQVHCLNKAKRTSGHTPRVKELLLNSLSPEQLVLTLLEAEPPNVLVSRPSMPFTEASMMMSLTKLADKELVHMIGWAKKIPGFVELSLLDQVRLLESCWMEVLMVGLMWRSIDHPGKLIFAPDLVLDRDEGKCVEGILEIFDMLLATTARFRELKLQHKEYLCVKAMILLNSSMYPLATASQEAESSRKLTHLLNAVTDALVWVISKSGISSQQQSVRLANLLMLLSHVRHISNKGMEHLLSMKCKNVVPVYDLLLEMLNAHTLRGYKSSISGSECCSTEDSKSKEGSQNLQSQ
Target sequence in this assay (P19785 whole entry, looked up): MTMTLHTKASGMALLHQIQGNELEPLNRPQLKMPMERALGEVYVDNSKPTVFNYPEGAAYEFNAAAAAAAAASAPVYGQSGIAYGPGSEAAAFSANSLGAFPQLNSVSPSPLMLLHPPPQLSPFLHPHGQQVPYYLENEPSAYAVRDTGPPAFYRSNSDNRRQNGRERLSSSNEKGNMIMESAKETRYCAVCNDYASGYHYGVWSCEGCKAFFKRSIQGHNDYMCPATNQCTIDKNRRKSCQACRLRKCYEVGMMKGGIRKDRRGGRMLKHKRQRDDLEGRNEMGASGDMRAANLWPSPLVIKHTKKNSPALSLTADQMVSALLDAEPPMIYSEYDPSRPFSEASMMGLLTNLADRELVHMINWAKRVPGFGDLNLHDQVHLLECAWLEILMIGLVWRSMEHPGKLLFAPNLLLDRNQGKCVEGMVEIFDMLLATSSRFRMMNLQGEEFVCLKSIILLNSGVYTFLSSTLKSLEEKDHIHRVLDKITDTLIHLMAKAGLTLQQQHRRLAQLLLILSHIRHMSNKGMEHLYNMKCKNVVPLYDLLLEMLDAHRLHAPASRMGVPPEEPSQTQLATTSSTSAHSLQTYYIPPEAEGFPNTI

[2] = system: MCF7; test: Effect on [3H]thymidine incorporation into estrogen receptor positive MCF-7 human breast cancer cells at 5x10E-6M (control = 43.4+/-1.8); type: functional
Method in brief: (§2)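 MCF-7 cells in improved MEM with glutamine, gentamycin and 5% newborn calf serum, switched to charcoal-treated serum two weeks ahead; phenol red present; 37 °C, 5% CO2. About 2×10^4 cells plated per well; compound in 0.1% DMF added 2 days later, renewed on day 4; labelled 3 days later with 1 μCi [3H]thymidine per well for 2 h; cpm/dish, mean of six dishes ± SD.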

[3] = system: MCF7; test: Effect on [3H]thymidine incorporation into estrogen receptor positive MCF-7 human breast cancer cells at 1x10E-6M; type: functional
Method in brief: (§3)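 MCF-7 cells were grown in MEM with charcoal-treated 5% newborn calf serum and phenol red, then treated with compounds in 0.1% DMF (renewed on day 4) alongside DMF controls. They were labeled 3 days later with 1 µCi [³H]thymidine per well for 2 h, and incorporated radioactivity per dish was measured; mean of six dishes ± SD; % T/C.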

[4] = system: MCF7; test: Effect on [3H]thymidine incorporation into estrogen receptor positive MCF-7 human breast cancer cells at 1x10E-6M (control = 43.4+/-1.8); type: functional; method in brief: as §3
[5] = system: MCF7; test: Effect on [3H]thymidine incorporation into estrogen receptor positive MCF-7 human breast cancer cells at 5x10E-6M; type: functional; method in brief: as §2
[6] = system: MCF7; test: Effect on Estrogen receptor positive MCF-7 human breast cancer cell proliferation at 1x10E-6M (control = 62.3+/-8.8); type: functional
Method in brief: (§4)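 MCF-7 cells were kept in MEM with 5% charcoal-treated newborn calf serum and phenol red for 2 weeks, then about 2×10^4 cells were plated per well. Compounds in 0.1% DMF were added 2 days later and renewed on day 4; DMF alone served as control. Coulter cell counts were taken on day 5; mean of six dishes ± SD; % T/C.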

[7] = target: T1, Estrogen receptor (Mus musculus); test: Anti-uterotrophic effect in mice as relative uterine weight(mg) at 15 ug; type: functional; method in brief: as §1
Target sequence in this assay (O08537 whole entry, looked up): as the sequence (O08537 whole entry, looked up) above
Target sequence in this assay (P19785 whole entry, looked up): as the sequence (P19785 whole entry, looked up) above

[8] = target: T1, Estrogen receptor (Mus musculus); test: Percent inhibition of estrone stimulated uterotrophic effect in mice at 15 ug; type: functional
Method in brief: (§5)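 Immature mice given test compound per animal sc on three consecutive days together with 0.4 μg estrone/animal/day. Killed 24 h after last injection; uteri fixed in Bouin, dried 100 °C 24 h and weighed. Inhibition = 100 − [(W_S,T − W_V)/(W_S − W_V) × 100] using relative uterus weights; 6-10 animals; Wilcoxon-Mann-Whitney U test.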
Target sequence in this assay (O08537 whole entry, looked up): as the sequence (O08537 whole entry, looked up) above
Target sequence in this assay (P19785 whole entry, looked up): as the sequence (P19785 whole entry, looked up) above

[9] = target: T1, Estrogen receptor (Mus musculus); test: Percent inhibition of estrone stimulated uterotrophic effect in mice at 150 ug; type: functional; method in brief: as §5
Target sequence in this assay (O08537 whole entry, looked up): as the sequence (O08537 whole entry, looked up) above
Target sequence in this assay (P19785 whole entry, looked up): as the sequence (P19785 whole entry, looked up) above

[10] = target: T1, Estrogen receptor (Mus musculus); test: Uterotrophic effect in mice as relative uterine weight(mg) at 150 ug (control = 14.6+/-2.7); type: functional, tissue-based
Method in brief: (§6)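 Immature mice dosed sc per animal on three consecutive days; vehicle controls. Killed and weighed 24 h after last injection; uteri fixed in Bouin solution 2 h, washed with alcoholic LiCl, dried at 100 °C for 24 h. Relative uterus weight = uterine dry weight (mg)/body weight (g) × 100; mean of 6-10 animals ± SD.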
Target sequence in this assay (O08537 whole entry, looked up): as the sequence (O08537 whole entry, looked up) above
Target sequence in this assay (P19785 whole entry, looked up): as the sequence (P19785 whole entry, looked up) above

[11] = system: MCF7; test: Effect on Estrogen receptor positive MCF-7 human breast cancer cell proliferation at 1x10E-6M; type: functional; method in brief: as §4
[12] = target: T1, Estrogen receptor (Mus musculus); test: Uterotrophic effect in mice as relative uterine weight(mg) at 15 ug (control = 14.6+/-2.7); type: functional, tissue-based; method in brief: as §6
Target sequence in this assay (O08537 whole entry, looked up): as the sequence (O08537 whole entry, looked up) above
Target sequence in this assay (P19785 whole entry, looked up): as the sequence (P19785 whole entry, looked up) above

[13] = system: MCF7; test: Effect on Estrogen receptor positive MCF-7 human breast cancer cell proliferation at 5x10E-6M (control = 62.3+/-8.8); type: functional; method in brief: as §4
[14] = system: MCF7; test: Effect on Estrogen receptor positive MCF-7 human breast cancer cell proliferation at 5x10E-6M; type: functional; method in brief: as §4
[15] = species: Mus musculus; test: Anti-tumor activity in hormone-dependent transplant MXT mammary tumor bearing mice at 8.8 mg (control=388+/-269); type: functional
[16] = species: Mus musculus; test: Relative tumor weight in treated compared to control mice bearing hormone-dependent transplanted MXT mammary tumors at 8.8mg; type: functional
[17] = target: T1, Estrogen receptor (Mus musculus); test: Anti-uterotrophic effect in hormone-dependent transplant MXT bearing mice as relative uterine weight in treated and control mice at 1.5 mg; type: functional
Target sequence in this assay (P19785 whole entry, looked up, chain 1 of 2): as the sequence (P19785 whole entry, looked up) above
Target sequence in this assay (O08537 whole entry, looked up, chain 2 of 2): as the sequence (O08537 whole entry, looked up) above

[18] = species: Mus musculus; test: Anti-tumor activity in hormone-dependent transplant MXT mammary tumor bearing mice at 1.5 mg (control=534+/-652); type: functional, organism-based
[19] = species: Mus musculus; test: Relative tumor weight in treated compared to control mice bearing hormone-dependent transplanted MXT mammary tumors at 1.5 mg; type: functional, organism-based
[20] = species: Mus musculus; test: Anti-tumor activity in hormone-dependent transplant MXT mammary tumor bearing mice at 20 mg (control=388+/-269); type: functional, organism-based
[21] = target: T1, Estrogen receptor (Mus musculus); test: Uterotrophic effect in mice as relative uterine weight(mg) at 25 ug (control = […]+/-1.7); type: functional, tissue-based
Target sequence in this assay (P19785 whole entry, looked up, chain 1 of 2): as the sequence (P19785 whole entry, looked up) above
Target sequence in this assay (O08537 whole entry, looked up, chain 2 of 2): as the sequence (O08537 whole entry, looked up) above

[22] = target: T1, Estrogen receptor (Mus musculus); test: Uterotrophic effect in mice as relative uterine weight(mg) at 250 ug (control = […]+/-1.7); type: functional, tissue-based
Target sequence in this assay (P19785 whole entry, looked up, chain 1 of 2): as the sequence (P19785 whole entry, looked up) above
Target sequence in this assay (O08537 whole entry, looked up, chain 2 of 2): as the sequence (O08537 whole entry, looked up) above

[23] = target: T1, Estrogen receptor (Mus musculus); test: Anti-uterotrophic effect in hormone-dependent transplant MXT bearing mice as relative uterine weight in treated and control mice at 20 mg (control=100+/-24); type: functional
Target sequence in this assay (P19785 whole entry, looked up, chain 1 of 2): as the sequence (P19785 whole entry, looked up) above
Target sequence in this assay (O08537 whole entry, looked up, chain 2 of 2): as the sequence (O08537 whole entry, looked up) above

[24] = species: Mus musculus; test: Relative tumor weight in treated compared to control mice bearing hormone-dependent transplanted MXT mammary tumors at 20 mg; type: functional, organism-based
[25] = target: T1, Estrogen receptor (Mus musculus); test: Anti-uterotrophic effect in mice as relative uterine weight(mg) at 250 ug; type: functional; method in brief: as §1
Target sequence in this assay (P19785 whole entry, looked up, chain 1 of 2): as the sequence (P19785 whole entry, looked up) above
Target sequence in this assay (O08537 whole entry, looked up, chain 2 of 2): as the sequence (O08537 whole entry, looked up) above

Relative uterus weight [1]: 44 mg | Relative uterus weight [7]: 52.2 mg | inhibition [8]: 4% | inhibition [9]: 25% | Relative uterus weight [10]: 15 mg | Relative uterus weight [12]: 22.1 mg
Compound: Cc1c(-c2ccc(O)cc2)n(CCCCNCc2ccccn2)c2ccc(O)cc12
Activity [2]: 33100 | T/C [3]: 87% | Activity [4]: 37800 | T/C [5]: 76% | Cell no/dish [6]: 598000 | T/C [11]: 96% | Cell no/dish [13]: 452000 | T/C [14]: 73%

Compound: CC/C(=C(\c1ccccc1)c1ccc(OCCN(C)C)cc1)c1ccccc1 [TAMOXIFEN]
Tumor weight [15]: 114 mg | T/C [16]: 29%

T/C [17]: 76%
Compound: CISPLATIN
Tumor weight [18]: 64 mg | T/C [19]: 12%

Relative uterus weight [21]: 20.2 mg | Relative uterus weight [22]: 35.7 mg | T/C [23]: 104% | Relative uterus weight [25]: 48 mg
Compound: [5-hydroxy-3-methyl-2-(4-hydroxyphenyl)-1-[omega-[(2-pyridylmethyl(1-ethyl))amino]hexyl]indole]dichloroplatinum (II) complex
Tumor weight [20]: 80 mg | T/C [24]: 21%
